Experimental findings from ChEMBL document CHEMBL1124123, “Graphics computer-aided receptor mapping as a predictive tool for drug design: development of potent, selective, and stereospecific ligands for the 5-HT1A receptor” (J Med Chem, 1988) are described below.

In assay [1] the target is T1, 5-hydroxytryptamine receptor 1A (Rattus norvegicus, UniProt P19327).
T1 sequence (P19327 whole entry): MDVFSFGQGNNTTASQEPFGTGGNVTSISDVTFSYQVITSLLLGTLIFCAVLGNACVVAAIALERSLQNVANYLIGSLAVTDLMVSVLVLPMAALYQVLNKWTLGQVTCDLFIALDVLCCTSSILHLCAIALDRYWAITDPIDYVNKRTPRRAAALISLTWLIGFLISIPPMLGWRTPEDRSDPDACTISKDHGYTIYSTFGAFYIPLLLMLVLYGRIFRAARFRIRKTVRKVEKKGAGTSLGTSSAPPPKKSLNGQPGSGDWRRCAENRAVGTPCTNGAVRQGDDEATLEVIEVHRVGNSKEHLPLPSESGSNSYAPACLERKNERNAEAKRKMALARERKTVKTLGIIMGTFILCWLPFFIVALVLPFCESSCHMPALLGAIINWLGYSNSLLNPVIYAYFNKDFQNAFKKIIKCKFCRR
The assay is described as follows: Binding affinity towards 5-hydroxytryptamine 1A receptor in rat frontal cortex using [3H]8-OH-DPAT as a radioligand. It counts as tissue-based.

Assay [2] concerns the target T2, Serotonin 2 (5-HT2) receptor (Rattus norvegicus, UniProt P30994+P08909+P14842). Description: Binding affinity towards 5-hydroxytryptamine 2 receptor in rat brain membrane using […] as a selective ligand. It counts as cell membranes. The method, boiled down:
(§1)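 5-HT2 sites in rat brain were labelled with [3H]ketanserin in a radioligand receptor binding assay.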

Assay [3] concerns the target T3, Adrenergic receptor alpha-2 (Rattus norvegicus, UniProt P22086+P19328+P22909).
T3 sequence (P22086 whole entry): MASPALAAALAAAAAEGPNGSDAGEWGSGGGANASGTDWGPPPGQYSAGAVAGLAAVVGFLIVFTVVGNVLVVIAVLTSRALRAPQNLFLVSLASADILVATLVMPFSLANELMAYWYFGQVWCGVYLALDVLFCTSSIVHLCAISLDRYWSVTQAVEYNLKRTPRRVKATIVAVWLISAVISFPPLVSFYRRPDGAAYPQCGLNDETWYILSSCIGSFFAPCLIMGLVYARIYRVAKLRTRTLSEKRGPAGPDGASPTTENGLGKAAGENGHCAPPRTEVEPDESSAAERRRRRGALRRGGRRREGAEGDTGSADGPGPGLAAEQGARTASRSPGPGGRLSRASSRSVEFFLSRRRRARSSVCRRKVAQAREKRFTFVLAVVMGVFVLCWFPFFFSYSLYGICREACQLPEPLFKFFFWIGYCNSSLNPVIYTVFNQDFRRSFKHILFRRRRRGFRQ
T3 sequence (P19328 whole entry): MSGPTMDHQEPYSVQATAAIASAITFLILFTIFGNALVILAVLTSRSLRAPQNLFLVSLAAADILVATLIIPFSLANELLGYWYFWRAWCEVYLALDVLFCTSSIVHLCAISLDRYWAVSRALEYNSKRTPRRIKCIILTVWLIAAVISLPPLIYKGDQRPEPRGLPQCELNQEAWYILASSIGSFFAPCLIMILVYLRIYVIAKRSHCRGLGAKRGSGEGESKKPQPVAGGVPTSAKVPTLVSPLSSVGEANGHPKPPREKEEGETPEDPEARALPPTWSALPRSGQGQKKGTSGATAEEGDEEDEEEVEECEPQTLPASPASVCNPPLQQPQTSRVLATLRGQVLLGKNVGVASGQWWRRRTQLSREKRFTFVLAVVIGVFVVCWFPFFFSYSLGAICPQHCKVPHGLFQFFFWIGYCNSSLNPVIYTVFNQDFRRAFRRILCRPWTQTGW
T3 sequence (P22909 whole entry): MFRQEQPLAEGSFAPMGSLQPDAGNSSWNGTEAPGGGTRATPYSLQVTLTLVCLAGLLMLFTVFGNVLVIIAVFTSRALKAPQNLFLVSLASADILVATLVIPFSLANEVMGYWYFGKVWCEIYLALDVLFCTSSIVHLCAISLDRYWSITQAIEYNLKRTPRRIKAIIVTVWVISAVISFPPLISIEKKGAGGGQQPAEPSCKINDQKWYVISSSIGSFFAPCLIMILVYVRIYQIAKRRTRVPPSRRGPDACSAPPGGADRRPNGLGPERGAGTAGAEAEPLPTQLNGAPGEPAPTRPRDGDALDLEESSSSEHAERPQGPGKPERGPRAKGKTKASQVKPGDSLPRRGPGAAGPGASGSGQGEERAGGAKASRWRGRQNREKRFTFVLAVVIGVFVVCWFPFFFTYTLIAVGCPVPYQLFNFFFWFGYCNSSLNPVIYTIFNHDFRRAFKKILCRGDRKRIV
The assay is described as follows: Binding affinity against alpha-2 adrenergic receptor in rat brain membrane using […] as a selective ligand. It counts as cell membranes. A digest of the protocol: (§2)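 Alpha2-adrenergic sites in rat brain were labelled with [3H]clonidine for radioligand binding.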

The target in assay [4] is T4, Adrenergic receptor alpha-1 (Rattus norvegicus, UniProt P15823+P23944+P43140).
T4 sequence (P15823 whole entry): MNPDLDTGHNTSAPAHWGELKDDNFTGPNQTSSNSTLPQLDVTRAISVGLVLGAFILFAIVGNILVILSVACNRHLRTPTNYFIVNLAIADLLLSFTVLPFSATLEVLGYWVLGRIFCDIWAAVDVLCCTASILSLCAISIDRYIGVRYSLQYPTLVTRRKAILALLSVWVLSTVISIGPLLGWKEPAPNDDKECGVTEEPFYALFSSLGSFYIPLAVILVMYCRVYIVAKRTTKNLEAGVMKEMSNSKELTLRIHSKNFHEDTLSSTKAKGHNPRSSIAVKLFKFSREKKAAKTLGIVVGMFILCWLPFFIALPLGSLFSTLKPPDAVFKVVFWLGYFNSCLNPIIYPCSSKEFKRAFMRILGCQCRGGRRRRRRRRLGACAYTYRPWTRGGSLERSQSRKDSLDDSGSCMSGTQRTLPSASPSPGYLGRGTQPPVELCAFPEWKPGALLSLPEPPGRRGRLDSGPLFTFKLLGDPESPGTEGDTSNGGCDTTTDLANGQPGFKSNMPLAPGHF
T4 sequence (P23944 whole entry): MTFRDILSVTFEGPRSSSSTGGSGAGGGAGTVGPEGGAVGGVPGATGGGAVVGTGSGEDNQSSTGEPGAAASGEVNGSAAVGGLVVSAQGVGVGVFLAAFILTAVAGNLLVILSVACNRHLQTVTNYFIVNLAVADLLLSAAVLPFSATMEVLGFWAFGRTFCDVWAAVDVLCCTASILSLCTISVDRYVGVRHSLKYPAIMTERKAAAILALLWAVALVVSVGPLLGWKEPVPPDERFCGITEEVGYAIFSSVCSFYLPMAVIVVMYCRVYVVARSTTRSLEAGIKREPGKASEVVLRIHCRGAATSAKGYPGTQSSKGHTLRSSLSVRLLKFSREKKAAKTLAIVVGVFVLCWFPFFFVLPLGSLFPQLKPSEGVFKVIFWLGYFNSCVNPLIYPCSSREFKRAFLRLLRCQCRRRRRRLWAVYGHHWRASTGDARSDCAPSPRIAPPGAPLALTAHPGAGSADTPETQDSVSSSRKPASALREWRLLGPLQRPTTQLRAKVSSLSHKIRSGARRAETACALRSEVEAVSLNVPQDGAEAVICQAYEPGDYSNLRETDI
T4 sequence (P43140 whole entry): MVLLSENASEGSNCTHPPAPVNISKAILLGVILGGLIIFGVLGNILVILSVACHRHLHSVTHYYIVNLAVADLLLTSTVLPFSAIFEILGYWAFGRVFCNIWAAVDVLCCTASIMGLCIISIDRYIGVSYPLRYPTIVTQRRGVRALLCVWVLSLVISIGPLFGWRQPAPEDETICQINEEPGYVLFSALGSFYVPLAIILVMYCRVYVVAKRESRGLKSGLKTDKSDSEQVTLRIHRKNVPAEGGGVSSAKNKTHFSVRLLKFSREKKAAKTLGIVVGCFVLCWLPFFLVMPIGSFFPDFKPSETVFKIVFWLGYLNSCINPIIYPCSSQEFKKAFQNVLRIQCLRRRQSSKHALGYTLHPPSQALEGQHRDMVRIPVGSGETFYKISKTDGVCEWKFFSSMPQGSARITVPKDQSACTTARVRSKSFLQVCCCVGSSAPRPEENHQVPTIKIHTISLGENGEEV
The assay is described as follows: Binding affinity against alpha-1 adrenergic receptor in rat brain membrane using […] as a selective ligand. It counts as cell membranes. A digest of the protocol: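 Alpha1-adrenergic binding in rat brain, using [3H]prazosin as the radioligand.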

For assay [5], the target named is T5, D(2) dopamine receptor (Rattus norvegicus, UniProt P61169). The assay is described as follows: Binding affinity against Dopamine receptor D2 in rat brain membrane using [3H]domperidone as radioligand.
T5 sequence (P61169 whole entry): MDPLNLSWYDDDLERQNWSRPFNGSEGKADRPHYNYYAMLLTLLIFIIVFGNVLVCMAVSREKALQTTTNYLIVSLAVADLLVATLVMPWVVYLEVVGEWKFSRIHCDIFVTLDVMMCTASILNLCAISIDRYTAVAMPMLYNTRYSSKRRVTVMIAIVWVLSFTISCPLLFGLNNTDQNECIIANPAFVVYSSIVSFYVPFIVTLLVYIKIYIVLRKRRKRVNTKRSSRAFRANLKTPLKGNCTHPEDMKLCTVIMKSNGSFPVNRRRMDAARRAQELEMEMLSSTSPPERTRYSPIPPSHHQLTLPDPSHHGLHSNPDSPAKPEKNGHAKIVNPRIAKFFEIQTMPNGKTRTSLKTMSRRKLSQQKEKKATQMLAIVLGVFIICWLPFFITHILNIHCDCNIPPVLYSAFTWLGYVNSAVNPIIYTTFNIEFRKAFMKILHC
Assay [6] concerns the target T6, 5-hydroxytryptamine receptor 1B (Rattus norvegicus, UniProt P28564). Description: Binding affinity against 5-HT1B receptor in rat brain membrane using [3H]-5-HT in the presence of 8-OH-DPAT.
Assay [7] deals with T1, 5-hydroxytryptamine receptor 1A. The assay is described as follows: Binding affinity towards 5-hydroxytryptamine 1A receptor in rat brain membrane using [3H]8-OH-DPAT as a selective ligand. It counts as cell membranes.
In assay [8] the target is T3, Adrenergic receptor alpha-2. Description: Binding affinity against alpha-2 adrenergic receptor in rat brain membrane using […]. It counts as cell membranes. A digest of the protocol:
as §2

Assay [9] has as its target T5, D(2) dopamine receptor. Description: Binding affinity against Dopamine receptor D2 in rat brain membrane using [3H]-8-OH-DPAT as a selective ligand. It counts as cell membranes. To be noted: in the assay text read “[3H]domperidone as radioligand” for “[3H]-8-OH-DPAT as a selective ligand”. A digest of the protocol: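 D2 receptor binding in rat brain, using [3H]domperidone as the radioligand.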

Assay [10] has as its target T6, 5-hydroxytryptamine receptor 1B. The assay is described as follows: Binding affinity against 5-HT1B receptor in rat frontal cortex using [3H]-5-HT in presence of 0.1 uM […]. It counts as tissue-based.
In assay [11] the target is T2, Serotonin 2 (5-HT2) receptor. The assay is described as follows: (§3) Binding affinity towards 5-hydroxytryptamine 2 receptor in rat frontal cortex using [3H]ketanserin as radioligand.
The target of assay [12] is T6, 5-hydroxytryptamine receptor 1B. The assay is described as follows: Binding affinity towards 5-HT1B receptor in rat brain membrane using [3H]8-OH-DPAT as a selective ligand. It counts as cell membranes.
Assay [13] concerns the target T2, Serotonin 2 (5-HT2) receptor. The description is as §3. It counts as tissue-based. The method, boiled down: as §1

T6 sequence (P28564 whole entry): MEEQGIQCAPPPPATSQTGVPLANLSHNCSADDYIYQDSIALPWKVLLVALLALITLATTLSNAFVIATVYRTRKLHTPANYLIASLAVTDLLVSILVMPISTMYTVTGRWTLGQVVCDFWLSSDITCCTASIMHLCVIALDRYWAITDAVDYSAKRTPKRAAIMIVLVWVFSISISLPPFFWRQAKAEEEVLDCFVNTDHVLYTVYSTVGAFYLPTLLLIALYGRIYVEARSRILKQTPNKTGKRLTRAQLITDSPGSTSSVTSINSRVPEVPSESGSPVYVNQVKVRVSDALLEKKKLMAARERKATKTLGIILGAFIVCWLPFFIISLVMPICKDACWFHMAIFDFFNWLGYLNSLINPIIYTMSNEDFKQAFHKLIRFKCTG

For orientation: IC50 means the concentration at which inhibition is half-maximal. For `O=C1CC2(CCCC2)CC(=O)N1CCCCNCC1COc2c(ccc3ccccc23)O1` (stereo unspecified), the figures for the IC50 (in assay [1]; at D(2) dopamine receptor [5]; in assay [6]) were 794 nM, 316 nM and 3160 nM, respectively. In addition, the “Log IC50” value in [2] was -5.9; in [3], less than -5; in assay [4], -5.2.

Regarding `O=C1CC2(CCCC2)CC(=O)N1CCCCNCC1COc2cc3ccccc3cc2O1` (stereo unspecified), the “Log IC50” value in assay [4] is -5.3. The compound also had an IC50 in assay [7] of 316 nM.

With `O=C1CC2(CCCC2)CC(=O)N1CCCCNC[C@@H]1COc2ccccc2O1`, the “Log IC50” value in assay [2] was -6.1; in assay [8], -6.2; in assay [4], -7.2. Moreover, the IC50 at D(2) dopamine receptor [9] is 2510 nM; in assay [7], 20 nM; in [6], 5010 nM.

Turning to `O=C1CC2(CCCC2)CC(=O)N1CCCCNC[C@H]1COc2ccccc2O1`, the concentration for half-maximal inhibition (IC50) is 0.631 nM in assay [1], 79.4 nM on D(2) dopamine receptor [9] and 794 nM in assay [6]. The “Log IC50” value in assay [2] was -6.7; in assay [3], -6.3; in assay [4] it was -8.

On to `O=C1CC2(CCCC2)CC(=O)N1CCCCNCC1COc2ccccc2O1` (stereo unspecified), for which the IC50 in assay [1] is 0.794 nM; on D(2) dopamine receptor [9] it was 158 nM; in assay [6], 631 nM. The “Log IC50” value is -6.2 in [2], -6.4 in assay [3] and -7.8 in assay [4].

As for `O=C1CC2(CCCC2)CC(=O)N1CCCCNCC1COc2ccc3ccccc3c2O1` (stereo unspecified), the values for the IC50 (in assay [1]; at D(2) dopamine receptor [9]; in assay [6]) were 5.01 nM, 158 nM and 398 nM, respectively. In addition, the “Log IC50” value in assay [2] is reported as -6.8; in assay [3], less than -5; in [4], -6.1.

Take `CSc1ccc2c(c1)[C@H](N1CCN(C)CC1)Cc1ccccc1S2`: the half-maximal inhibitory concentration (IC50) was 3240 nM in assay [10] and 851 nM in assay [7]. Besides, in assay [11], the “Log IC50” value is reported as -8.25.

Turning to `CSc1ccc2c(c1)[C@@H](N1CCN(C)CC1)Cc1ccccc1S2`, the results for the IC50 in assay [1] and in assay [12] were 95.5 nM and 182 nM, respectively. Moreover, the “Log IC50” value in [13] is given as -8.2.

`CCCN(CCC)C1CCc2cccc(O)c2C1` (stereo unspecified) [8-OH-DPAT]: the “Log IC50” value in assay [11] is -5.

Turning to `O=C(CCCN1CCC2(CC1)C(=O)NCN2c1ccccc1)c1ccc(F)cc1` [SPIPERONE], the results for the half-maximal inhibitory concentration (IC50) in assay [10] and in assay [7] were 1000 nM and 123 nM, respectively.
